Experimental data reported in PubChem BioAssay.
Some of the results follow. Active and inactive are the calls of the source.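 How the source made its calls: active means substances whose mean melting-temperature shift, as a percentage of the reference inhibitor's shift, reaches about 5.3% (limit read from the data); inactive means the rest.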

target: Carboxy-terminal domain RNA polymerase II polypeptide A small phosphatase 1 (Homo sapiens) (UniProt Q9GZU7); test: Scp-1 binding by thermal shift, confirmation, orthogonal assay for Scp-1 inhibitor project, biophysical, differential scanning fluorimetry (AID 540329); conditions: Recombinant SCP1, Sypro Orange thermal shift Tm; at 40 µM; stronger effect = higher value;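 further: 0% = Tm of DMSO wells and 100% = Tm with sodium orthovanadate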
Outline: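 Test system – Scp-1 catalytic domain protein (residues 76-261) · Quantity – 10 µM Scp-1 stock · Buffer or medium – Tris acetate pH 5.5, MgCl2, Tween-20 · Dosing – single compound dose, delivered from a 10 mM stock · Schedule – 20-95 °C thermal ramp · Measured by – Sypro Orange fluorescence thermal melt · Read-out basis – melting temperature shift relative to vanadate · Control set – vanadate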

Chain of Carboxy-terminal domain RNA polymerase II polypeptide A small phosphatase 1 (Homo sapiens) (Q9GZU7 76-261 limits assumed): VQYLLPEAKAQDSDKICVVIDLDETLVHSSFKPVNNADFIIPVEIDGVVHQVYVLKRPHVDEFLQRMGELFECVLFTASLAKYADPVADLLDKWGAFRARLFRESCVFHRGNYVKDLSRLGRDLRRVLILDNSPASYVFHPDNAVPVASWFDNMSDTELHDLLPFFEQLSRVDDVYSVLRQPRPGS

Thermal shift relative to vanadate control, active:
Cc1ccc(NC(=O)c2cc(-c3ccc(C)o3)nc3ccccc23)nc1 5.81%
COc1ccc(S(=O)(=O)c2c[nH]c(=S)[nH]c2=O)cc1Cl 13.1%

Thermal shift relative to vanadate control, inactive:
C[C@H](CO)N1C[C@H](C)[C@H](CN(C)C(=O)Nc2ccc(C(F)(F)F)cc2)Oc2c(NC(=O)c3ccncc3)cccc2C1=O 1.36%
Cc1c(CCC(=O)O)c(=O)oc2cc(OCc3ccc(Br)cc3)ccc12 -18.2%
CCCc1nc(-c2cc3cc(C)ccc3[nH]c2=O)no1 -30.4%
COc1ccc(Cl)cc1C=CC=NNC(=O)c1ccncc1 -17.4%
O=C(COC(=O)c1ccc(F)cc1F)Nc1ncccn1 1.27%
O=C(CCC(=O)N/N=C/c1ccc(Br)o1)N/N=C/c1ccc(Br)o1 -1.53%
CN(c1ccccc1)S(=O)(=O)c1ccc(Cl)c(C(=O)OCC(=O)NCc2ccco2)c1 -14.8%
O=C(NNC(=O)c1ccc2ccccc2c1)c1ccc(Cl)cc1 -19.4%
Nn1cnnc1N/N=C/c1cc([N+](=O)[O-])c(Cl)cc1Cl -3.64%
Cc1ccc(CCCOC(=O)C[N+]2(C)CCCC2)cc1 -9.83%
O=C(Nc1cccnc1)c1cc2cc(Br)ccc2oc1=O 0.88%
Cc1c(CCC(=O)O)c(=O)oc2c(C)c(OCc3ccccc3Cl)ccc12 -3.47%
ON=C1/C(=N\O)CC2(C/C1=N/O)OCCO2 4.94%
COc1ccc(NC(=O)CN(C)C(=O)/C=C/c2cn(Cc3ccccc3)nc2-c2cccnc2)cc1 -16.5%
Cc1ccc(CCNC(=O)c2ccc3nc4ccccc4c(=O)n3c2)cc1 -6.77%
O=C(O)c1ccc(N/N=C/c2ccc3ncccc3c2)cc1 4.85%
C[N+](C)(C)CCNC(=O)c1cc[n+](Cc2ccccc2)c(/C=N/O)c1 -22.6%
CC[n+]1c(C)n(-c2ccccc2)c2ccc(NC(C)=O)cc21 -13.8%
Cc1ccc(NC(=O)COc2ccc(/C=N\NC(=O)c3cccnc3)cc2)cc1C -4.33%
CC(C)CCOc1ccc(C(=O)C[N+]2(C)CCOCC2)cc1 -16.6%
O=C(COC(=O)CCC(=O)c1cccs1)NCc1ccco1 -2.74%
C=Cc1ccc(C(=O)N2CCCC(CCC(=O)N3CCN(c4ccccn4)CC3)C2)cc1 (stereo not drawn) -35.8%
O=C(Cn1nnc(-c2ccc3c(c2)OCO3)n1)NCc1ccco1 2.67%
COc1cccc(NC(C)=[N+](C)CCNS(=O)(=O)c2ccc(Cl)cc2)c1 -9.24%
Cc1nn(-c2cc(Cl)ccc2N)c(=O)c2ccccc12 -6.02%
O=C(Nc1cc(S(=O)(=O)N2CCCCC2)ccc1Cl)C1COc2ccccc2O1 (stereo not drawn) -12%
CCCCCN1CC(O)=C(c2nc(-c3ccc(Cl)cc3)cs2)C1=N -7.73%
COc1ccc(/C=C/C(=O)OCC(=O)NC2CCCCCC2)cc1OC -3.16%
C[n+]1ccc(C(=O)NCc2ccccc2)cc1 -7.9%
CO/N=C(\C(=O)N[C@@H]1C(=O)N2C(C(=O)O)=C(COC(C)=O)CS[C@H]12)c1csc(N)n1 (stereo in doubt) -5.16%
O=C(N/N=C/c1ccco1)c1ccc(C(=O)N/N=C/c2ccco2)o1 -14.3%
Cc1ccc(SCC(=O)NC(=O)NCc2ccco2)c(C)c1 -1.14%
O=c1[nH]n(-c2ccc([N+](=O)[O-])cc2)c(=O)c2ccccc12 2.78%
COc1ccc(Cl)cc1NC(=O)CCS(=O)(=O)c1ccc(Br)cc1 3.48%
CCOC(=O)C1=C(C)c2ccccc2OC1(C)C(=O)OCC (stereo not drawn) -2.89%
C=C1c2cccc(OC)c2O[C@H](C(=O)OCC)[C@@H]1CCCCCC -6.9%
